Tests used:
[1] = Apparent volume of distribution in healthy human plasma at 400 mg, po administered as single dose measured after 120 hrs; format: ADME, organism-based
[2] = Tmax in healthy human plasma at 800 mg, po administered as single dose measured after 120 hrs; format: ADME, organism-based
Method in brief: (§1)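 Fasted healthy adults (n = 6 per group) took one oral suspension dose. Plasma was sampled from predose through 0.25–120 h postdose and measured by validated LC-MS/MS (lower limit 1 ng/ml). Tmax was read directly from observed concentration–time data using actual sampling times and reported as median with range.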

[3] = Half life in healthy human plasma at 200 mg, po administered as single dose measured after 120 hrs; format: ADME, organism-based
Homo sapiens [4] = assay: Toxicity in healthy human assessed as changes in vital signs at 100 to 1200 mg, po administered as single dose; format: organism-based; conditions: in vivo
Method in brief: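 Vital signs were taken predose and during an in-house stay (48 h for groups 1–4, 120 h for the top dose). Outpatient visits at 72, 96 and 120 h followed a single fasted oral dose, in a double-blind, placebo-controlled design with 6 active and 2 placebo per group.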

[5] = Cmax in healthy human plasma at 400 mg, po administered as single dose measured after 120 hrs; format: ADME, organism-based; parameters: dose 400 mg, route oral
Method in brief: (§2)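 Healthy adults (n = 6 per dose) took a single oral suspension fasted (8 h before, 4 h after). Plasma was sampled from 0.25 to 120 h postdose and quantified by validated LC-MS/MS after acetonitrile precipitation (LLOQ 1 ng/ml). Cmax was read directly from observed concentration–time data; the group mean was reported.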

[6] = Apparent volume of distribution in healthy human plasma at 200 mg, po administered as single dose measured after 120 hrs; format: ADME, organism-based
[7] = Renal clearance in healthy human at 200 mg, po administered as single dose measured after 48 hrs; format: ADME, organism-based, Kidney; conditions: in vivo, read-out: CL_renal (converted)
Method in brief: (§3)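 Healthy adults (6 active per dose) got a single oral suspension dose after an 8-h fast, with food withheld 4 h. Urine over 0–48 h in intervals and serial EDTA plasma were assayed by validated LC-MS/MS, with plasma calibration from 1 to 1,000 ng/ml. CLR = Ae0-48 (urine volume × concentration summed) divided by plasma AUC0-48.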

[8] = Half life in healthy human plasma at 400 mg, po administered as single dose measured after 120 hrs; format: ADME, organism-based
Homo sapiens [9] = assay: Renal clearance in healthy human assessed as cumulative amount excreted in urine at 800 mg, po administered as single dose measured after 48 hrs; format: ADME, organism-based; conditions: in vivo
Method in brief: (§4)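 Healthy adults (6 per dose) received a single fasted oral suspension dose. Urine was collected predose and over 0–2, 2–4, 4–6, 6–8, 8–12, 12–24 and 24–48 h intervals, volumes were recorded, and aliquots were stored at −20°C. Samples were assayed by LC-MS/MS. Ae0-48 is the summed volume × concentration over all intervals; the mean was reported.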

Homo sapiens [10] = assay: Toxicity in healthy human assessed as changes in gamma-glutamyl transpeptidase level at 100 to 1200 mg, po administered as single dose; format: organism-based; conditions: in vivo
Method in brief: (§5)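 Randomized, double-blind, placebo-controlled single ascending dose study with eight subjects per group (6 drug, 2 placebo of microcrystalline cellulose). Subjects were fasted before dosing. Safety labs were done at 120 h, with a full chemistry panel also at 72 and 96 h for the top dose. Final evaluation on day 8–10, with adverse events recorded.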

[11] = Elimination rate constant in healthy human plasma at 1200 mg, po administered as single dose measured after 120 hrs; format: ADME, organism-based
Streptococcus pyogenes = assay: Antimicrobial activity against Streptococcus pyogenes; format: functional
[12] = Renal clearance in healthy human assessed as cumulative fraction excreted unchanged in urine at 1200 mg, po administered as single dose measured after 48 hrs; format: ADME, organism-based; conditions: read-out: Fraction Recovered in urine
Method in brief: (§6)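 After a single oral fasted suspension dose in healthy adults (6 per group), urine was collected in intervals to 48 h and measured by LC-MS/MS. fe0-48 = Ae0-48 (summed interval volume × concentration) / dose × 100%; the mean was reported.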

[13] = Tmax in healthy human plasma at 100 mg, po administered as single dose measured after 120 hrs; format: ADME, organism-based; method in brief: as §1
[14] = Apparent volume of distribution in healthy human plasma at 1200 mg, po administered as single dose measured after 120 hrs; format: ADME, organism-based
[15] = AUC (0 to infinity) in healthy human plasma at 100 mg, po administered as single dose measured after 120 hrs; format: ADME, organism-based; parameters: dose 100 mg, route oral, time infinity
Method in brief: (§7)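 Healthy adults (6 per dose group) received a single oral suspension after an 8-h fast, with food withheld 4 h. EDTA blood was drawn predose to 120 h. Plasma was protein-precipitated with ACN and assayed by LC-MS/MS (clarithromycin internal standard; range 1–1,000 ng/ml). AUC0-last was computed by linear-up/log-down trapezoid; AUC0-∞ added Clast/λz. Values are noncompartmental means.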

[16] = Renal clearance in healthy human at 400 mg, po administered as single dose measured after 48 hrs; format: ADME, organism-based, Kidney; conditions: in vivo, read-out: CL_renal (converted); method in brief: as §3
[17] = AUC (0 to infinity) in healthy human plasma at 400 mg, po administered as single dose measured after 120 hrs; format: ADME, organism-based; parameters: dose 400 mg, route oral, time infinity; method in brief: as §7
[18] = AUC (0 to last) in healthy human plasma at 400 mg, po administered as single dose measured after 120 hrs; format: ADME, organism-based; parameters: dose 400 mg, route oral, time 0 - last; method in brief: as §7
[19] = Renal clearance in healthy human at 100 mg, po administered as single dose measured after 48 hrs; format: ADME, organism-based, Kidney; conditions: in vivo, read-out: CL_renal (converted); method in brief: as §3
[20] = Tmax in healthy human plasma at 1200 mg, po administered as single dose measured after 120 hrs; format: ADME, organism-based; method in brief: as §1
[21] = Renal clearance in healthy human assessed as cumulative fraction excreted unchanged in urine at 100 mg, po administered as single dose measured after 48 hrs; format: ADME, organism-based; conditions: read-out: Fraction Recovered in urine; method in brief: as §6
[22] = Apparent oral clearance in healthy human plasma at 200 mg, po administered as single dose measured after 120 hrs; format: ADME, organism-based
Method in brief: (§8)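 Single oral suspension dose in fasted healthy adults (6 per group). Plasma was collected to 120 h and measured by LC-MS/MS (1–1,000 ng/ml). Apparent oral clearance was dose divided by AUC0-∞ (noncompartmental, linear-up/log-down trapezoid extrapolated with Clast/λz); the mean was reported.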

[23] = Renal clearance in healthy human at 1200 mg, po administered as single dose measured after 48 hrs; format: ADME, organism-based, Kidney; conditions: in vivo, read-out: CL_renal (converted); method in brief: as §3
Homo sapiens [24] = assay: Renal clearance in healthy human assessed as cumulative amount excreted in urine at 400 mg, po administered as single dose measured after 48 hrs; format: ADME, organism-based; conditions: in vivo; method in brief: as §4
[25] = Apparent oral clearance in healthy human plasma at 800 mg, po administered as single dose measured after 120 hrs; format: ADME, organism-based; method in brief: as §8
[26] = Apparent volume of distribution in healthy human plasma at 100 mg, po administered as single dose measured after 120 hrs; format: ADME, organism-based
Homo sapiens [27] = assay: Toxicity in healthy human assessed as changes in direct and total bilirubin level at 100 to 1200 mg, po administered as single dose; format: organism-based; conditions: in vivo; method in brief: as §5
Homo sapiens [28] = assay: Toxicity in healthy human assessed as changes in ECG parameters signs at 100 to 1200 mg, po administered as single dose; format: organism-based; conditions: in vivo
[29] = AUC (0 to last) in healthy human plasma at 1200 mg, po administered as single dose measured after 120 hrs; format: ADME, organism-based; parameters: dose 1200 mg, route oral, time 0 - last; method in brief: as §7
[30] = Cmax in healthy human plasma at 200 mg, po administered as single dose measured after 120 hrs; format: ADME, organism-based; parameters: dose 200 mg, route oral; method in brief: as §2
[31] = Half life in healthy human plasma at 100 mg, po administered as single dose measured after 120 hrs; format: ADME, organism-based

Structure (SMILES): CC[C@H]1OC(=O)[C@H](C)C(=O)[C@H](C)[C@@H](O[C@@H]2O[C@H](C)C[C@H](N(C)C)[C@H]2O)[C@@]2(C)C[C@@H](C)/C(=N\C(C)=O)[C@H](C)[C@@H](OC/C(=N\OCc3ccc(-n4cccn4)nc3)CO2)[C@]1(C)O [MODITHROMYCIN]
- Vd/F [1]: 635 L
- Tmax [2]: 4.26 h
- half-life [3]: 15.8 h
- Activity (Homo sapiens [4]): Non-toxic
- Cmax [5]: 542 ng/mL
- Vd/F [6]: 589 L
- CL renal at 48 h [7]: 60.3 mL/min
- half-life [8]: 15.8 h
- Amount Recovered in urine (Homo sapiens [9]): 91.1 mg
- Activity (Homo sapiens [10]): Non-toxic
- k el at 120 h [11]: 9.56e-06 s⁻¹
- Ratio (Streptococcus pyogenes): 32
- dose excreted at 48 h [12]: 5.84%
- Tmax [13]: 1.75 h
- Vd/F [14]: 909 L
- AUC(0-inf) [15]: 3430 ng·h/mL
- CL renal at 48 h [16]: 58 mL/min
- AUC(0-inf) [17]: 14400 ng·h/mL
- AUC(0-t) at 120 h [18]: 14300 ng·h/mL
- CL renal at 48 h [19]: 46.3 mL/min
- Tmax [20]: 5 h
- dose excreted at 48 h [21]: 8.57%
- CL/F [22]: 432 mL/min
- CL renal at 48 h [23]: 41.3 mL/min
- Amount Recovered in urine (Homo sapiens [24]): 41.9 mg
- CL/F [25]: 393 mL/min
- Vd/F [26]: 656 L
- Activity (Homo sapiens [27]): Non-toxic
- Activity (Homo sapiens [28]): Non-toxic
- AUC(0-t) at 120 h [29]: 37400 ng·h/mL
- Cmax [30]: 360 ng/mL
- half-life [31]: 15.6 h

From ChEMBL document CHEMBL1649161, “Pharmacokinetics of EDP-420 after ascending single oral doses in healthy adult volunteers” (Antimicrob Agents Chemother, 2009)
